Assay [1] can be described thus: hit retest on RPL19A-GFP reporter strain – cell-based, S. cerevisiae, flow cytometry, cherry picks, mother/daughter gates, confirmation (AID 2270;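 active = GFP response below 50% of the DMSO control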). The conditions noted are these: 3 h, at 10 µM, stronger effect = lower value, 100 = same GFP as DMSO wells. On the technique in general: Flow cytometry measures light scatter and fluorescence of single cells or particles in a stream.

Assay [2] in a line: yeast TOR pathway reporter LAP4-GFP change – cell-based, cherry picks, flow cytometry, mother/daughter gates, confirmation (AID 2271;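 active = GFP response above 150% of the DMSO control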;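 note: ratio of sample to DMSO plate mean so 100% equals DMSO level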). As to conditions: S. cerevisiae LAP4-GFP strain, 3 h, at 10 µM, stronger effect = higher value, 100 means same as DMSO control. Put shortly:
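Test system: GFP-fusion yeast strain / Amount: 0.2 OD600 cells / Buffer or medium: SC medium / Dosing: 10 µM single dose / Incubation: compound exposure 3 h at 30 °C, end-over-end rotation / Detection: HT flow cytometry, GFP fluorescence channel / Evaluation: median GFP fluorescence as percent of plate-mean DMSO wells / Control set: DMSO-only negative wells, rapamycin 400 ng/mL positive wells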

Assay [3] can be described thus: TOR pathway reporter MEP2-GFP, retest of hits – S. cerevisiae, flow cytometry GFP, cherry picks, confirmation (AID 2272;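 active = GFP response above 150% of the DMSO control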;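 note: ratio of well signal to plate DMSO mean so 100% equals DMSO level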). The conditions noted are these: S. cerevisiae MEP2-GFP strain, 3 h, at 10 µM, stronger effect = higher value.
Assay [4] in a line: yeast AGP1-GFP fluorescence change, single-dose – cell-based, flow cytometry, S. cerevisiae, cherry picks, confirmation (AID 2273).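 Note: median GFP channel fluorescence over the whole cell population gate.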 As to conditions: S. cerevisiae AGP1-GFP strain, 3 h, at 10 µM.
A short description of assay [5]: TOR pathway CIT2 reporter hit retest – S. cerevisiae, GFP fusion, cherry picks, mother/daughter gates, confirmation (AID 2274). The conditions noted are these: S. cerevisiae CIT2-GFP strain, flow cytometry, 3 h, at 10 µM, stronger effect = higher value.
Setting [6] is: measured here: daughter cell gate.
Setting [7] is: measured here: mother cell gate.
Setting [8] is: measured here: daughter cell gate response.
Where [9] appears, read: measured here: mother cell gate response.

Activity calls are given as the source filed them.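 Rule for the calls, unless noted: active = GFP response above 150% of the DMSO level; inconclusive = fewer than 70 events counted for a yeast strain; inactive = the rest.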

Turning to `Cc1[nH][nH]c(=O)c1C(c1ccc(N(C)C)c(Br)c1)c1c(C)[nH][nH]c1=O`, the GFP response vs DMSO was 99.3% (inactive) in assay [1], 98% in assay [1] (setting [6]), 99.2% in assay [1] (setting [7]) and 104% (inactive) in assay [3]. In addition, the GFP response relative to DMSO in assay [2] is 116% (inactive); in assay [2] (setting [8]), 115%; in assay [2] (setting [9]), 114%. Also, the GFP response, % of DMSO was 105% (inactive) in assay [4], 96.4% (inactive) in assay [5], 96.4% in assay [5] (setting [6]) and 94.5% in assay [5] (setting [7]).
In the case of `O=C(Nc1nc2ccc(F)cc2s1)c1ccccn1`, the GFP response vs DMSO in assay [1] is 102% (inactive); in assay [1] (setting [6]), 102%; in assay [1] (setting [7]), 99.3%; in assay [3] it was 116% (inactive). In addition, the GFP response relative to DMSO in assay [2] is 185% (active); in assay [2] (setting [8]), 156%; in assay [2] (setting [9]), 193%. Moreover, the GFP response, % of DMSO in assay [4] was 107% (inactive); in assay [5], 99.7% (inactive); in assay [5] (setting [6]), 105%; in assay [5] (setting [7]) it was 92.8%.
For the compound `O=[N+]([O-])c1cccnc1S(=O)(=O)c1ccccc1`, the GFP response vs DMSO is 97.6% (inactive) in assay [1], 94.7% in assay [1] (setting [6]), 96.2% in assay [1] (setting [7]) and 103% (inactive) in assay [3]. For the same compound, the GFP response relative to DMSO is 114% (inactive) in assay [2], 110% in assay [2] (setting [8]) and 112% in assay [2] (setting [9]). Besides, the GFP response, % of DMSO is 102% (inactive) in assay [4], 90.1% (inactive) in assay [5], 88.4% in assay [5] (setting [6]) and 89.5% in assay [5] (setting [7]).
Turning to `O=C(CSc1cccc[n+]1[O-])c1cc2ccccc2o1`, the GFP response vs DMSO is 104% (inactive) in assay [1], 107% in assay [1] (setting [6]), 103% in assay [1] (setting [7]) and 109% (inactive) in assay [3]. Further, the GFP response relative to DMSO in assay [2] was 138% (inactive); in assay [2] (setting [8]), 126%; in assay [2] (setting [9]), 137%. In addition, the GFP response, % of DMSO is 97.2% (inactive) in assay [4], 107% (inactive) in assay [5], 111% in assay [5] (setting [6]) and 104% in assay [5] (setting [7]).
Turning to `CC(=O)c1ccc2c3c(cccc13)C(=O)N(c1c(C)nn(C)c1C)C2=O`, the GFP response vs DMSO is 100% (inactive) in assay [1], 100% in assay [1] (setting [6]), 101% in assay [1] (setting [7]) and 102% (inactive) in assay [3]. The GFP response relative to DMSO in assay [2] is 97.7% (inactive); in assay [2] (setting [8]) it was 97.9%; in assay [2] (setting [9]), 97.5%. In addition, the GFP response, % of DMSO in assay [4] is 100% (inactive); in assay [5], 96.4% (inactive); in assay [5] (setting [6]), 98.3%; in assay [5] (setting [7]), 96.8%.
`C/C(=N/NS(=O)(=O)c1ccccc1)c1ccc(NC(=O)C(F)(F)F)cc1`: the GFP response vs DMSO in assay [1] was 102% (inactive); in assay [1] (setting [6]), 103%; in assay [1] (setting [7]) it was 103%; in assay [3], 99.5% (inactive). Moreover, the GFP response relative to DMSO in assay [2] is 94.2% (inactive); in assay [2] (setting [8]) it was 95%; in assay [2] (setting [9]) it was 94.6%. In addition, the GFP response, % of DMSO in assay [4] is 91% (inactive); in assay [5], 95% (inactive); in assay [5] (setting [6]) it was 96.4%; in assay [5] (setting [7]) it was 93.3%.
Turning to `CCC(Sc1nc(=O)cc(N)n1-c1ccccc1)C(=O)Nc1cc(C)on1` (stereo unspecified), the GFP response vs DMSO in assay [1] is 98.2% (inactive); in assay [1] (setting [6]) it was 98.8%; in assay [1] (setting [7]) it was 95.3%; in assay [3] it was 108% (inactive). Also, the values for the GFP response relative to DMSO in assay [2], in assay [2] (setting [8]) and in assay [2] (setting [9]) were 105% (inactive), 105% and 96.5%, respectively. Further, the GFP response, % of DMSO in assay [4] is 102% (inactive); in assay [5], 109% (inactive); in assay [5] (setting [6]), 111%; in assay [5] (setting [7]), 104%.
With `CC(C)Cn1c(=O)c(C(=O)Nc2ccncc2)c(O)c2ccccc21`, the GFP response vs DMSO in assay [1] is 94.7% (inactive); in assay [1] (setting [6]) it was 101%; in assay [1] (setting [7]), 85%; in assay [3], 117% (inactive). The figures for the GFP response relative to DMSO in assay [2], in assay [2] (setting [8]) and in assay [2] (setting [9]) were 160% (active), 122% and 155%, respectively. The GFP response, % of DMSO in assay [4] was 88.7% (inactive); in assay [5], 97.8% (inactive); in assay [5] (setting [6]), 99.7%; in assay [5] (setting [7]), 90.2%.
For the compound `O=C(Nc1nc(-c2ccccn2)cs1)c1cc2ccccc2o1`, the GFP response vs DMSO in assay [1] was 97.4% (inactive); in assay [1] (setting [6]) it was 96.7%; in assay [1] (setting [7]), 83.7%; in assay [3], 129% (inactive). Further, the GFP response relative to DMSO was 285% (active) in assay [2], 163% in assay [2] (setting [8]) and 215% in assay [2] (setting [9]). In addition, the GFP response, % of DMSO in assay [4] was 120% (inactive); in assay [5], 124% (inactive); in assay [5] (setting [6]), 104%; in assay [5] (setting [7]), 91%.
With `O=C1/C(=C\c2ccccn2)SC(=S)N1Nc1ncc(C(F)(F)F)cc1Cl`, the GFP response vs DMSO in assay [1] is 99.1% (inactive); in assay [1] (setting [6]), 98.3%; in assay [1] (setting [7]), 99%; in assay [3], 102% (inactive). Further, the GFP response relative to DMSO in assay [2] is 98.8% (inactive); in assay [2] (setting [8]), 92.2%; in assay [2] (setting [9]) it was 99.5%. In addition, the GFP response, % of DMSO in assay [4] was 94.9% (inactive); in assay [5], 95% (inactive); in assay [5] (setting [6]), 94.6%; in assay [5] (setting [7]), 93.3%.
As for `COC(=O)c1ccc(Cn2cc(/C=C\[N+](=O)[O-])c3ccccc32)o1`, the GFP response vs DMSO in assay [1] was 103% (inactive); in assay [1] (setting [6]) it was 104%; in assay [1] (setting [7]), 102%; in assay [3] it was 106% (inactive). In addition, the GFP response relative to DMSO is 122% (inactive) in assay [2], 115% in assay [2] (setting [8]) and 127% in assay [2] (setting [9]). Further, the GFP response, % of DMSO in assay [4] was 98.2% (inactive); in assay [5], 96.4% (inactive); in assay [5] (setting [6]), 100%; in assay [5] (setting [7]), 92.1%.
`c1ccc(-c2n[nH]c3ccccc23)cc1`: the GFP response vs DMSO in assay [1] is 98.4% (inactive); in assay [1] (setting [6]), 97.1%; in assay [1] (setting [7]) it was 97.6%; in assay [3], 96.2% (inactive). Further, the GFP response relative to DMSO in assay [2] was 101% (inactive); in assay [2] (setting [8]), 101%; in assay [2] (setting [9]) it was 98.3%. Also, the GFP response, % of DMSO was 92.1% (inactive) in assay [4], 96.9% (inactive) in assay [5], 97.2% in assay [5] (setting [6]) and 97.3% in assay [5] (setting [7]).
For `CCOc1ccc2nc(SCC(=O)NCC3CCCO3)c(C#N)cc2c1` (stereo unspecified), the GFP response vs DMSO was 97.8% (inactive) in assay [1], 95.9% in assay [1] (setting [6]), 99.2% in assay [1] (setting [7]) and 97.8% (inactive) in assay [3]. Besides, the GFP response relative to DMSO in assay [2] is 99.8% (inactive); in assay [2] (setting [8]) it was 100%; in assay [2] (setting [9]), 101%. Moreover, the GFP response, % of DMSO in assay [4] is 96.3% (inactive); in assay [5] it was 90% (inactive); in assay [5] (setting [6]), 91.5%; in assay [5] (setting [7]), 88%.
As for `CCN(CC)c1ccc(/C=C2\SC(=O)N(C(C)C)C2=O)o1`, the GFP response vs DMSO in assay [1] is 99.6% (inactive); in assay [1] (setting [6]) it was 99.8%; in assay [1] (setting [7]) it was 96.5%; in assay [3], 132% (inactive). Also, the values for the GFP response relative to DMSO in assay [2], in assay [2] (setting [8]) and in assay [2] (setting [9]) were 117% (inactive), 116% and 117%, respectively. Moreover, the GFP response, % of DMSO in assay [4] was 105% (inactive); in assay [5], 112% (inactive); in assay [5] (setting [6]), 115%; in assay [5] (setting [7]), 110%.
For the compound `O=C(Nc1cccc(C(F)(F)F)c1)Oc1ccc(Cl)c2cccnc12`, the GFP response vs DMSO in assay [1] was 98% (inactive); in assay [1] (setting [6]), 97.6%; in assay [1] (setting [7]) it was 98.2%; in assay [3], 103% (inactive). For the same compound, the figures for the GFP response relative to DMSO in assay [2], in assay [2] (setting [8]) and in assay [2] (setting [9]) were 110% (inactive), 108% and 111%, respectively. The GFP response, % of DMSO in assay [4] is 99.3% (inactive); in assay [5], 108% (inactive); in assay [5] (setting [6]), 110%; in assay [5] (setting [7]) it was 107%.
Turning to `CCc1ccccc1OCc1nnc(N)s1`, the GFP response vs DMSO was 101% (inactive) in assay [1], 98.8% in assay [1] (setting [6]), 102% in assay [1] (setting [7]) and 101% (inactive) in assay [3]. Besides, the GFP response relative to DMSO in assay [2] is 98.2% (inactive); in assay [2] (setting [8]), 99.1%; in assay [2] (setting [9]), 97.3%. In addition, the GFP response, % of DMSO in assay [4] is 102% (inactive); in assay [5], 100% (inactive); in assay [5] (setting [6]) it was 101%; in assay [5] (setting [7]), 99.3%.

Values taken from PubChem BioAssay.
